Measured values from ChEMBL document CHEMBL2057141, “Imidazolopiperazines: lead optimization of the second-generation antimalarial agents” (J Med Chem, 2012).

Key:
[1] = tested on: Plasmodium berghei; experiment: Antimalarial activity against Plasmodium berghei ANKA expressing GFP infected in po dosed NMRI mouse assessed as reduction of parasite level in blood administered 24 hrs post infection measured after 72 hrs post infection by flow cytometry; type: functional
[2] = tested on: CHO; experiment: Cytotoxicity against CHO cells; type: cell-based, Cricetulus griseus; conditions: chinese hamster
[3] = tested on: Plasmodium berghei; experiment: Antimalarial activity against Plasmodium berghei ANKA expressing GFP infected in NMRI mouse assessed as reduction of parasite level in blood at 30 mg/kg, po administered 24 hrs post infection measured after 72 hrs post infection by flow cytometry; type: functional; parameters: scale not given: the % may be the effect or the level left
Summary of the method: (§1)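 Female NMRI mice (20–22 g, n=3) are infected i.v. with 2×10^7 P. berghei GFP ANKA-infected erythrocytes. Oral compound in 75% PEG300/25% D5W is given at 10 mL/kg, once at 24 h or daily at 24/48/72 h post-infection. Parasitemia is read by flow cytometry at 72 h (single dose) or 96 h (triple dose). Activity is % reduction of mean parasitemia versus untreated controls.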

[4] = tested on: Plasmodium berghei; experiment: Antimalarial activity against Plasmodium berghei ANKA expressing GFP infected in NMRI mouse assessed as increase of mouse survival at 30 mg/kg, po administered 24 hrs post infection (reference value: 6 to 7 days); type: functional
[5] = Clearance in Balb/c mouse plasma at 5 mg/kg, iv; type: ADME, organism-based; parameters: dose 5 mg/kg, route intravenous
Summary of the method: (§2)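 Male Balb/c mice (n = 3 per group). Compound as a 2.5 mg/mL solution in PEG300/D5W 3:1, filtered. Given by lateral tail vein at 5 mg/kg (2 mL/kg) or orally at 20 mg/kg (8 mL/kg). Six serial 50 μL retro-orbital blood samples to 24 h, heparinized plasma. Plasma extracted with acetonitrile:methanol 3:1 with internal standard, LC-MS/MS. Noncompartmental analysis; F = AUCpo×dose_iv/AUCiv×dose_po.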

[6] = AUC (all) in Wistar rat at 100 mg/kg, po; type: ADME, organism-based; parameters: dose 100 mg/kg, route oral; conditions: plasma
Summary of the method: (§3)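 Wistar rats, three per route. Dosed IV at 3 mg/kg or orally at 10, 30 or 100 mg/kg; the 100 mg/kg arm used a suspension, others a 2.5 mg/mL filtered 75% PEG300/25% D5W formulation. Six 100 μL blood samples serially per rat within 24 h. LC-MS/MS of plasma, noncompartmental parameters; F is dose-corrected AUCpo/AUCiv.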

[7] = Cytotoxicity against mouse BA/F3 cells; type: cell-based; conditions: baf3
[8] = tested on: Plasmodium berghei; experiment: Antimalarial activity against Plasmodium berghei ANKA expressing GFP infected in NMRI mouse assessed as reduction of parasite level in blood at 30 mg/kg, po administered 24 hrs post infection qd for 3 days measured after 96 hrs post infection by flow cytometry; type: functional; parameters: scale not given: the % may be the effect or the level left; summary of the method: as §1
[9] = Oral bioavailability in Wistar rat at 30 mg/kg; type: ADME, organism-based; conditions: in vivo; summary of the method: as §3
[10] = Cytotoxicity against human Hep2 cells; type: cell-based; conditions: HEp-2 cells
[11] = Cytotoxicity against human HuH7 cells; type: cell-based; conditions: Huh-7 cells
[12] = tested on: Plasmodium falciparum; experiment: Antimalarial activity against Plasmodium falciparum 3D7 after 72 hrs by SYBR green fluorescence assay; type: functional, organism-based; conditions: 3D7, 72 h
Summary of the method: (§4)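 P. falciparum grown in O+ erythrocytes, screened in medium without human serum plus 0.5% Albumax II. Twelve-point half-log dilutions up to 10 μM final. 0.3% parasitemia, 2.5% hematocrit; 72 h at 37 °C under low-oxygen gas. Lysis buffer with SYBR Green added, 24 h at 25 °C, fluorescence read at 485/530 nm.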

[13] = Tmax in Wistar rat at 10 mg/kg, po; type: ADME, organism-based; parameters: dose 10 mg/kg, route oral; conditions: in vivo
[14] = tested on: Mus musculus; experiment: Oral bioavailability in Balb/c mouse at 20 mg/kg; type: ADME, organism-based; conditions: in vivo; summary of the method: as §2
[15] = Oral bioavailability in Wistar rat at 100 mg/kg; type: ADME, organism-based; conditions: in vivo; summary of the method: as §3
[16] = Half life in Wistar rat at 30 mg/kg, po; type: ADME, organism-based; parameters: dose 30 mg/kg, route oral; conditions: in vivo; summary of the method: as §3
[17] = tested on: Rattus norvegicus; experiment: Dose normalized AUC (0 to 5 hrs) in Wistar rat at 10 mg/kg, po; type: ADME, organism-based; parameters: dose 10 mg/kg, route oral; conditions: in vivo
Summary of the method: (§5)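 Rat snapshot PK: two Wistar rats dosed orally at 10 mg/kg, formulated at 2.5 mg/mL in 75% PEG300/25% D5W. Blood (100 μL) taken at 0.5, 1, 3 and 5 h post dose. Plasma pooled by sampling time, then analysed by LC-MS/MS.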

[18] = Tmax in Wistar rat at 30 mg/kg, po; type: ADME, organism-based; parameters: dose 30 mg/kg, route oral; conditions: in vivo; summary of the method: as §3
[19] = Tmax in Wistar rat at 100 mg/kg, po; type: ADME, organism-based; parameters: dose 100 mg/kg, route oral; conditions: in vivo; summary of the method: as §3
[20] = Cmax in Wistar rat at 30 mg/kg, po; type: ADME, organism-based; parameters: dose 30 mg/kg, route oral; conditions: in vivo; summary of the method: as §3
[21] = tested on: Mus musculus; experiment: AUC (0 to 24 hrs) in Balb/c mouse at 20 mg/kg, po; type: ADME, organism-based, Plasma; parameters: time < 24 hr, dose 20 mg/kg, route oral; conditions: in vivo; summary of the method: as §2
[22] = Half life in Wistar rat at 3 mg/kg, iv; type: ADME, organism-based; parameters: dose 3 mg/kg, route intravenous; conditions: in vivo; summary of the method: as §3
[23] = Half life in Wistar rat at 100 mg/kg, po; type: ADME, organism-based; parameters: dose 100 mg/kg, route oral; conditions: in vivo; summary of the method: as §3
[24] = Volume of distribution in Balb/c mouse at 5 mg/kg, iv; type: ADME, organism-based; parameters: dose 5 mg/kg, route intravenous; conditions: in vivo; summary of the method: as §2
[25] = tested on: Plasmodium berghei; experiment: Antimalarial activity against Plasmodium berghei ANKA expressing GFP infected in NMRI mouse assessed as increase of mouse survival at 30 mg/kg, po administered 24 hrs post infection qd for 3 days (reference value: 6 to 7 days); type: functional
[26] = biological target: Voltage-gated inwardly rectifying potassium channel KCNH2 (Homo sapiens, UniProt Q12809); experiment: Inhibition of human ERG channel expressed in CHO cells by patch clamp assay; type: cell-based
Sequence of Voltage-gated inwardly rectifying potassium channel KCNH2 (Q12809 whole entry): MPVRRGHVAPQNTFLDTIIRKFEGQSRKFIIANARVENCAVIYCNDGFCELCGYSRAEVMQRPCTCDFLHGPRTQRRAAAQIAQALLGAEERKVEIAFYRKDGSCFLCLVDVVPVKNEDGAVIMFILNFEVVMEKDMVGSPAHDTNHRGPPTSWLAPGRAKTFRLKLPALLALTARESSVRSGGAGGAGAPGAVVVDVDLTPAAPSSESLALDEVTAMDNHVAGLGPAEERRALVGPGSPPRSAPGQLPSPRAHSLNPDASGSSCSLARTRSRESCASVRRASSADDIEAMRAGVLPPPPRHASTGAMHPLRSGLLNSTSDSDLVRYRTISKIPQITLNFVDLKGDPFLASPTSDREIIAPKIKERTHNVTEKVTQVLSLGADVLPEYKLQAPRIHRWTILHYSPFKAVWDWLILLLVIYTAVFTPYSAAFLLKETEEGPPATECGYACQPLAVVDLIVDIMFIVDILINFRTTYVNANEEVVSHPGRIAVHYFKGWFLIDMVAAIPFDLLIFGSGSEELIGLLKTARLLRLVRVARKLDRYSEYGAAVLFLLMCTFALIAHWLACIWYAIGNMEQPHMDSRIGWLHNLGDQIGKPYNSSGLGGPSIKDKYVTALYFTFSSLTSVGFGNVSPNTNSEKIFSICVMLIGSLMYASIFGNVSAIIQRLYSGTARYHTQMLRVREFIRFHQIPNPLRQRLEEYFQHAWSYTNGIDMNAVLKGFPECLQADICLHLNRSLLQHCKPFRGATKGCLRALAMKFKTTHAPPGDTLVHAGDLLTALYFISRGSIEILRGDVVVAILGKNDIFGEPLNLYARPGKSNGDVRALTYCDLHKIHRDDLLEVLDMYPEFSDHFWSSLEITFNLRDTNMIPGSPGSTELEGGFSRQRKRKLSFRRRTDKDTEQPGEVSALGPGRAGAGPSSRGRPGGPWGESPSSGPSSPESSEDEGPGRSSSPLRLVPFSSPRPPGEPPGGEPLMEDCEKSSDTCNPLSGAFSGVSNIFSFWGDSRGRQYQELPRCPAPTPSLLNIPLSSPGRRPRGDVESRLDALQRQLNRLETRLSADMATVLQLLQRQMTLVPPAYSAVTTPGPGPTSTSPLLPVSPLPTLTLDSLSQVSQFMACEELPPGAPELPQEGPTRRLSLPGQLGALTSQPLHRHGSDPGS

[27] = Oral bioavailability in Wistar rat at 10 mg/kg; type: ADME, organism-based; conditions: in vivo; summary of the method: as §3
[28] = tested on: Plasmodium falciparum; experiment: Antimalarial activity against Plasmodium falciparum W2 after 72 hrs by SYBR green fluorescence assay; type: functional, organism-based; conditions: W2, 72 h; summary of the method: as §4
[29] = Cmax in Balb/c mouse at 20 mg/kg, po; type: ADME, organism-based; parameters: dose 20 mg/kg, route oral; conditions: in vivo; summary of the method: as §2
[30] = Apparent permeability across basolateral to apical side in human Caco2 cells by LC/MS analysis; type: ADME, cell-based; conditions: Caco-2
Summary of the method: (§6)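 Caco-2 monolayers in 96-well format. Compound measured in apical and basolateral chambers by LC/MS, giving Papp in the A–B and B–A directions. Values reported in cm/s × 10⁶.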

[31] = Cmax in Wistar rat at 10 mg/kg, po; type: ADME, organism-based; parameters: dose 10 mg/kg, route oral; conditions: in vivo; summary of the method: as §5
[32] = Apparent permeability across apical to basolateral side in human Caco2 cells by LC/MS analysis; type: ADME, cell-based; conditions: Caco-2; summary of the method: as §6
[33] = tested on: Plasmodium berghei; experiment: Antimalarial activity against Plasmodium berghei ANKA expressing GFP infected in NMRI mouse assessed as reduction of parasite level in blood at 100 mg/kg, po administered 24 hrs post infection measured after 72 hrs post infection by flow cytometry; type: functional; parameters: scale not given: the % may be the effect or the level left; summary of the method: as §1
[34] = Clearance in Wistar rat at 3 mg/kg, iv; type: ADME, organism-based; parameters: dose 3 mg/kg, route intravenous; conditions: in vivo; summary of the method: as §3
[35] = Cytotoxicity against human 293T cells; type: cell-based; conditions: HEK-293T cells
[36] = tested on: Plasmodium berghei; experiment: Antimalarial activity against Plasmodium berghei ANKA expressing GFP infected in NMRI mouse assessed as increase of mouse survival at 100 mg/kg, po administered 24 hrs post infection (reference value: 6 to 7 days); type: functional
[37] = Permeability of the compound by PAMPA; type: ADME
Summary of the method: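 PAMPA in 96-well filter plates. Permeated compound quantified by UV absorbance at 260–290 nm. Reported as percentage absorbed.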

[38] = AUC in Wistar rat at 3 mg/kg, iv; type: ADME, organism-based; parameters: dose 3 mg/kg, route intravenous; conditions: plasma; summary of the method: as §3
[39] = Tmax in Balb/c mouse at 20 mg/kg, po; type: ADME, organism-based; parameters: dose 20 mg/kg, route oral; conditions: in vivo; summary of the method: as §2
[40] = AUC (all) in Wistar rat at 30 mg/kg, po; type: ADME, organism-based; parameters: dose 30 mg/kg, route oral; conditions: plasma; summary of the method: as §3
[41] = Half life in Balb/c mouse at 5 mg/kg, iv; type: ADME, organism-based; parameters: dose 5 mg/kg, route intravenous; conditions: in vivo; summary of the method: as §2
[42] = tested on: Mus musculus; experiment: AUC (0 to 24 hrs) in Balb/c mouse at 5 mg/kg, iv; type: ADME, organism-based, Plasma; parameters: time < 24 hr, dose 5 mg/kg, route intravenous; conditions: in vivo; summary of the method: as §2
[43] = AUC (all) in Wistar rat at 10 mg/kg, po; type: ADME, organism-based; parameters: dose 10 mg/kg, route oral; conditions: plasma; summary of the method: as §3
[44] = Half life in Balb/c mouse at 20 mg/kg, po; type: ADME, organism-based; parameters: dose 20 mg/kg, route oral; conditions: in vivo; summary of the method: as §2
[45] = Half life in Wistar rat at 10 mg/kg, po; type: ADME, organism-based; parameters: dose 10 mg/kg, route oral; conditions: in vivo

## CC1(C)c2nc(-c3ccc(F)cc3)c(Nc3ccc(F)cc3)n2CCN1C(=O)CN [GANAPLACIDE]
[1]
  ED99: 2.2 mg/kg
[2]
  CC50: > 12 µM
[3]
  Activity: 99.5%
[4]
  Survival: 16.3 days
[5]
  clearance: 49.2 mL/min/kg
[6]
  AUC: 34.9 µM·h
[7]
  CC50: > 12 µM
[8]
  Activity: 99.8%
[9]
  bioavailability: 40%
[10]
  CC50: > 12 µM
[11]
  CC50: > 12 µM
[12]
  EC50: 0.01 µM
[13]
  Tmax: 1.5 h
[14]
  F: 74%
[15]
  bioavailability: 57%
[16]
  half-life: 6.3 h
[17]
  AUC/dose: 1.2 min.ug/ml/(mg/kg)
[18]
  Tmax: 4.3 h
[19]
  Tmax: 8 h
[20]
  Cmax: 580 nM
[21]
  AUC: 12.155 µM·h
[22]
  half-life: 4.6 h
[23]
  half-life: 8.4 h
[24]
  Vd: 10.2 L/kg
[25]
  Survival: 17.7 days
[26]
  IC50: 13.4 µM
[27]
  bioavailability: 20%
[28]
  EC50: 0.006 µM
[29]
  Cmax: 1540 nM
[30]
  Papp B→A: 2.99 ×10⁻⁶ cm/s
[31]; Wistar
  Cmax: 126 nM
[31]
  Cmax: 91 nM
[32]
  Papp A→B: 1.26 ×10⁻⁶ cm/s
[33]
  Activity: 99.4%
[34]
  clearance: 67.5 mL/min/kg
[35]
  CC50: > 12 µM
[36]
  Survival: 14 days
[37]
  permeability: 51.8%
[38]
  AUC: 1.83 µM·h
[39]
  Tmax: 1 h
[40]
  AUC: 7.34 µM·h
[41]
  half-life: 2 h
[42]
  AUC: 4.119 µM·h
[43]
  AUC: 0.974 µM·h
[44]
  half-life: 4.35 h
[45]
  half-life: 4.7 h
